# Activity calls are given as the source filed them. The rule behind the calls is not given here.
# Columns and labels:
# Mus musculus [1] = species: Mus musculus; experiment: Cytotoxicity against BMOL-NT cells assessed as induction of cell death up to 100 uM; type: toxicity, cell-based
# Procedure, shortened: (§1)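 Mouse bipotential oval (liver progenitor) line BMOL-NT (passage <15) grown in Williams' E medium with 5% FBS, EGF, IGF-II and insulin. Plated at 1,500 cells/well; next day compound added as a 2x solution to give 1x final. Confluency imaged on Cellavista twice daily for 5 days or until 80% confluent. Growth curves plotted from log confluency; doubling time taken from the log-phase linear portion.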
# Mus musculus [2] = species: Mus musculus; experiment: Cytotoxicity against BMOL-NT cells assessed as induction of cell death at 100 uM; type: toxicity, cell-based; procedure, shortened: as §1
# [3] = Growth inhibition of BMOL-NT cells; type: cell-based; conditions: mouse
# Procedure, shortened: (§2)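 BMOL-NT (low passage, p<15) or BMOL-T (p>30) mouse liver progenitor cells in Williams' E medium. Seeded at 1,500 (NT) or 1,000 (T) cells per well, allowed to attach, then compound added as 2x solution to 1x final. Cellavista imaging twice daily for 5 days or until 80% confluent. Log % well coverage plotted against time; doubling time taken from log-phase linear portion.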
# [4] = Growth inhibition of BMOL-T cells assessed as doubling time at 8 uM (reference value: 27 to 34 hrs); type: functional, Mus musculus; procedure, shortened: as §2
# [5] = Growth inhibition of BMOL-NT cells assessed as doubling time at 10 uM (reference value: 29 to 32.5 hrs); type: cell-based; conditions: mouse; procedure, shortened: as §2
# [6] = Growth inhibition of BMOL-T cells assessed as doubling time at 0.5 uM (reference value: 27 to 34 hrs); type: functional, Mus musculus; procedure, shortened: as §2
# [7] = Growth inhibition of BMOL-NT cells assessed as population doubling time at 2 uM (reference value: 29 to 32.5 hrs); type: cell-based; conditions: mouse; procedure, shortened: as §2
# [8] = Growth inhibition of BMOL-T cells assessed as doubling time at 10 uM (reference value: 27 to 34 hrs); type: functional, Mus musculus; procedure, shortened: as §2
# [9] = Growth inhibition of BMOL-T cells assessed as doubling time at 1 uM (reference value: 27 to 34 hrs); type: functional, Mus musculus; procedure, shortened: as §2
# [10] = tested on: BMOL-NT cells (Mus musculus); experiment: Growth inhibition of BMOL-NT cells at 10 uM after 2 days relative to control; conditions: 48 h, read-out: GI
# [11] = Induction of apoptosis in BMOL-T cells assessed as increase in fragmented DNA at 10 uM measured after 3 days relative to control; type: functional, Mus musculus
# Procedure, shortened: (§3)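 BMOL-NT or BMOL-T cells, compound at 10 μM for three days. Fixed in 4% paraformaldehyde/0.1% Triton X-100, DNA fragmentation labelling reaction 60 min at 37 °C, nuclear dye 5 min, Cellavista imaging. Cisplatin 8 μg/mL for 24 h as positive control. Apoptotic index is % cells with fragmented DNA per well, three cell lots.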
# [12] = Growth inhibition of BMOL-NT cells assessed as population doubling time at 1 uM (reference value: 29 to 32.5 hrs); type: cell-based; conditions: mouse; procedure, shortened: as §2
# [13] = Growth inhibition of BMOL-NT cells assessed as increase in doubling time at 8 uM after 2 days relative to control; type: cell-based; parameters: scale not given: the % may be the effect or the level left; conditions: mouse, 48 h; procedure, shortened: as §2
# [14] = Induction of apoptosis in BMOL-NT cells assessed as increase in fragmented DNA at 10 uM measured after 3 days relative to control; type: cell-based; conditions: mouse, 72 h; procedure, shortened: as §3
# [15] = Antimitotic activity against BMOL-NT cells assessed as reduction in mitotic index at 10 uM measured after 3 days by phosphohistone H3 staining-based method; type: cell-based; parameters: scale not given: the % may be the effect or the level left; conditions: mouse, 72 h
# Procedure, shortened: (§4)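 BMOL-NT or BMOL-T cells, compound at 10 μM for three days. Fixed in 4% paraformaldehyde/0.1% Triton X-100, then phospho-histone H3 antibody 60 min at room temperature with nuclear counterstain, Cellavista imaging. Colcemid 1 μg/mL overnight as positive control. Mitotic index is % positive cells per well, mean of replicate wells, three cell lots.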
# [16] = Growth inhibition of BMOL-NT cells assessed as doubling time at 4 uM (reference value: 29 to 32.5 hrs); type: cell-based; conditions: mouse; procedure, shortened: as §2
# [17] = Growth inhibition of BMOL-NT cells assessed as increase in doubling time at 10 uM after 2 days relative to control; type: cell-based; parameters: scale not given: the % may be the effect or the level left; conditions: mouse, 48 h; procedure, shortened: as §2
# [18] = Growth inhibition of BMOL-T cells assessed as increase in doubling time at 10 uM after 2 days relative to control; type: functional, Mus musculus; parameters: scale not given: the % may be the effect or the level left; procedure, shortened: as §2
# [19] = Growth inhibition of BMOL-NT cells assessed as population doubling time at 0.5 uM (reference value: 29 to 32.5 hrs); type: cell-based; conditions: mouse; procedure, shortened: as §2
# [20] = Antimitotic activity against BMOL-T cells assessed as mitotic index at 10 uM measured after 3 days by phosphohistone H3 staining-based method relative to control; type: functional, Mus musculus; procedure, shortened: as §4
# [21] = Growth inhibition of BMOL-T cells assessed as doubling time at 2 uM (reference value: 27 to 34 hrs); type: functional, Mus musculus; procedure, shortened: as §2
# [22] = Growth inhibition of BMOL-T cells assessed as increase in doubling time at 8 uM after 2 days relative to control; type: functional, Mus musculus; parameters: scale not given: the % may be the effect or the level left; procedure, shortened: as §2
# [23] = Growth inhibition of BMOL-NT cells assessed as doubling time at 8 uM (reference value: 29 to 32.5 hrs); type: cell-based; conditions: mouse; procedure, shortened: as §2
# BMOL-T [24] = experiment: Anticancer activity against BMOL-T cells assessed as cell growth inhibition at 100 uM; type: functional, cell-based; conditions: Mus musculus; procedure, shortened: as §2
# [25] = Growth inhibition of BMOL-T cells; type: functional; conditions: Mus musculus; procedure, shortened: as §2
# [26] = Anticancer activity against BMOL-T cells assessed as doubling time at 8 uM; type: functional, Mus musculus; procedure, shortened: as §2
# BMOL-T [27] = experiment: Anticancer activity against BMOL-T cells assessed as cell growth inhibition at 10 uM; type: functional, cell-based; conditions: Mus musculus; procedure, shortened: as §2
# [28] = Anticancer activity against BMOL-T cells assessed as doubling time at 10 uM; type: functional, Mus musculus; procedure, shortened: as §2
# [29] = Anticancer activity against BMOL-T cells assessed as doubling time at 0 to 6 uM; type: functional, Mus musculus; procedure, shortened: as §2
# Mus musculus [30] = species: Mus musculus; experiment: Cytotoxicity against BMOL-NT cells assessed as cell growth inhibition at 10 uM; type: toxicity, cell-based; procedure, shortened: as §2
# Mus musculus [31] = species: Mus musculus; experiment: Cytotoxicity against BMOL-NT cells assessed as doubling time at 0 to 10 uM; type: toxicity, cell-based; procedure, shortened: as §2
# [32] = molecular target: T1, Nuclear factor NF-kappa-B p100 subunit (Mus musculus) (UniProt Q9WTK5); experiment: Inhibition of NF-kappaB2 in BMOL-T cells assessed as reduction in p52 formation by western blot analysis relative to control; type: cell-based; conditions: concentration not given here
# T1 sequence (whole entry): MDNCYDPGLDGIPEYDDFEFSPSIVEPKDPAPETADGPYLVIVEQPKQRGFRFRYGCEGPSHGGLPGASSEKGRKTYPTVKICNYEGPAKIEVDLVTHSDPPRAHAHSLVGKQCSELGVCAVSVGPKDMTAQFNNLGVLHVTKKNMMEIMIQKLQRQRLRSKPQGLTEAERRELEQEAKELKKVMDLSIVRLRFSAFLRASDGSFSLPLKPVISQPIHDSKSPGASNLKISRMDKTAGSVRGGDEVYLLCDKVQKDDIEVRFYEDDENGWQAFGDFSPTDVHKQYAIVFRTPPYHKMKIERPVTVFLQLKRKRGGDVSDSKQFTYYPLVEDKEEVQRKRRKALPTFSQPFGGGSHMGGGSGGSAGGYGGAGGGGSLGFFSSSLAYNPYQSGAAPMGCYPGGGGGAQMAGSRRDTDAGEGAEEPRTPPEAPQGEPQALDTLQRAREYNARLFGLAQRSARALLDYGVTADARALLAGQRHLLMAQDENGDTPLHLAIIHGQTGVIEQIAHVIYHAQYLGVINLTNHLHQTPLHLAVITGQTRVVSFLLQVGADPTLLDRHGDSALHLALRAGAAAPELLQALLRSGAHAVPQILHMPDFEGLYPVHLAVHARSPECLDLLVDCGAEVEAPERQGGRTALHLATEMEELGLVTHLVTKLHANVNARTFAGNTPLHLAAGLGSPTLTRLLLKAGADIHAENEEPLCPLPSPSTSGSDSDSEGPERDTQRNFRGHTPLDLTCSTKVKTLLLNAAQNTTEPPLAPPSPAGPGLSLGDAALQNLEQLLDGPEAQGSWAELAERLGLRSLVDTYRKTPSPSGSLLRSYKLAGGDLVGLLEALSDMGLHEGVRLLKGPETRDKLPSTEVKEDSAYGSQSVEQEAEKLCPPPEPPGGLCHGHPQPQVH
# Procedure, shortened: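 BMOL-T cells exposed to compound as in the growth assay, lysed in DISC buffer. Western blot with primary antibodies overnight and HRP secondaries 1 h, all diluted in 5% skim milk in TBS-T, chemiluminescent detection. Bands normalised to β-actin; p52/p100 ratio and phospho-p65 compared with control.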
compound,measurement,setting,value
O=CC#Cc1ccc2c(c1)C(=O)N(C1CCC(=O)NC1=O)C2=O (stereo not drawn),Activity,Mus musculus [1],Non-Toxic
O=C1CCC(N2C(=O)c3ccccc3C2=O)C(=O)N1 (stereo not drawn) [THALIDOMIDE],Activity,Mus musculus [2],Toxic
same,GI50,[3],100 µM
CNC(=O)c1cc(Oc2ccc(NC(=O)Nc3ccc(Cl)c(C(F)(F)F)c3)cc2)ccn1 [SORAFENIB],Time,[4],65 to 66 h
same,Time,[5],68 h
same,Time,[6],28.05 to 35 h
same,Time,[7],33.3 to 33.7 h
same,Time,[8],79 h
same,Time,[9],33.2 to 34.2 h
same,inhibition of growth at 10 µM,[10],70%
same,fold change (FC),[11],38
same,Time,[12],32.5 to 34.7 h
same,Activity,[13],100 to 128%
same,fold change (FC),[14],2.5 to 18.1
same,Activity,[15],66 to 87%
same,Time,[16],37.4 to 37.9 h
same,Activity,[17],101 to 134%
same,Activity,[18],193 - 235%
same,Time,[19],31.9 to 32.5 h
same,Activity,[20],62%
same,Time,[21],34.4 to 35 h
same,Activity,[22],36 - 144%
same,Time,[23],58 to 74 h
O=CC#Cc1cccc2c1C(=O)N(C1CCC(=O)NC1=O)C2=O (racemic),Activity,Mus musculus [1],Non-Toxic
CC(C)(C)c1ccc(Nc2ccc3c(c2)C(=O)N(C2CCC(=O)NC2=O)C3=O)cc1 (stereo not drawn),growth inhibition (GI),BMOL-T [24],Active
same,Activity,Mus musculus [2],Toxic
same,GI50,[25],100 µM
same,GI50,[3],100 µM
Nc1cccc2c1CN(C1CCC(=O)NC1=O)C2=O (stereo not drawn) [LENALIDOMIDE],Activity,Mus musculus [2],Toxic
same,GI50,[3],100 µM
CCCCCc1ccc(Nc2cccc3c2C(=O)N(C2CCC(=O)NC2=O)C3=O)cc1 (stereo not drawn),growth inhibition (GI),BMOL-T [24],Active
same,Activity,Mus musculus [2],Toxic
same,GI50,[25],100 µM
same,GI50,[3],100 µM
CC(C)c1ccc(Nc2cccc3c2C(=O)N(C2CCC(=O)NC2=O)C3=O)cc1 (stereo not drawn),Time,[26],26 h
same,growth inhibition (GI),BMOL-T [27],Active
same,Time,[28],30 h
same,Time,[29],23 h
same,Activity,Mus musculus [30],Non-Toxic
same,fold change (FC),[11],1.6 - 4
same,GI50,[25],40 µM
same,Time,Mus musculus [31],31 h
same,fold change (FC),[14],1.5
same,GI50,[3],60 µM
same,Activity,[15],Non-Toxic
same,Activity,[18],26 - 27%
same,inhibition,[32],30%
same,Activity,[20],34%
same,Activity,[22],11%
CCCCCc1ccc(Nc2ccc3c(c2)C(=O)N(C2CCC(=O)NC2=O)C3=O)cc1 (stereo not drawn),growth inhibition (GI),BMOL-T [27],Active
same,Activity,Mus musculus [30],Non-Toxic
same,GI50,[25],60 µM
same,GI50,[3],60 µM

# Source: ChEMBL document CHEMBL3856197 (Eur J Med Chem, 2016)
